The source made the active and inactive calls. The rule behind the calls is not given here.
Experiments:
[1] = target: T1, Hepatocyte growth factor receptor (Homo sapiens, UniProt P08581); experiment: Inhibition of c-Met at 1 uM incubated for 60 mins by spectrophotometry
In short: (§1)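 Compounds in 1% DMSO; reaction started by adding purified kinase, 60 min at 37 °C. PY99 antibody, then HRP anti-mouse IgG; o-phenylenediamine/H2O2 read at 490 nm. Inhibition % = [1-(A490/A490 control)]×100; IC50 from inhibition curves.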

[2] = Antiproliferative activity against human EBC1 cells expressing elevated levels of constitutively active c-Met after 72 hrs by SRB assay; type: functional, cell-based; settings: EBC-1, 72 h
In short: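 Cells seeded in 96-well plates, exposed the next day to a range of compound concentrations and cultured 72 h. Fixed with cold 10% TCA at 4 °C for 1 h, stained with 0.4% SRB in 1% acetic acid at room temperature, washed with 1% acetic acid, dye solubilized in 10 mM Tris base. OD read at 515 nm.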

[3] = target: T1, Hepatocyte growth factor receptor; experiment: Inhibition of c-Met at 10 uM incubated for 60 mins by spectrophotometry; in short: as §1
[4] = target: Ephrin type-A receptor 2 (Homo sapiens, UniProt P29317); experiment: Inhibition of EPHA2; in short: as §1
[5] = target: T1, Hepatocyte growth factor receptor; experiment: Inhibition of c-Met incubated for 60 mins at spectrophotometry
[6] = target: T1, Hepatocyte growth factor receptor; experiment: Inhibition of c-Met-mediated ERK1/2 phosphorylation in human EBC1 cells at 0.1 to 10 uM incubated for 4 hrs by Western blot; type: cell-based
In short: (§2)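 EBC-1 cells grown to exponential phase and treated with compound for 4 h at 37 °C. Lysed in 1× SDS sample buffer, resolved on 10% SDS-PAGE, transferred to nitrocellulose. Probed for phospho-c-Met/c-Met, phospho-ERK1/2/ERK1/2, phospho-AKT/AKT and GAPDH, then HRP anti-rabbit or anti-mouse IgG.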

[7] = target: Receptor tyrosine-protein kinase erbB-2 (Homo sapiens, UniProt P04626); experiment: Inhibition of ERBB2; in short: as §1
[8] = target: Macrophage-stimulating protein receptor (Homo sapiens, UniProt Q04912); experiment: Inhibition of Ron; in short: as §1
[9] = target: T1, Hepatocyte growth factor receptor; experiment: Inhibition of c-Met-mediated AKT phosphorylation in human EBC1 cells at 0.1 to 10 uM incubated for 4 hrs by Western blot; type: cell-based; in short: as §2
[10] = target: T2, Tyrosine-protein kinase receptor TYRO3 (Homo sapiens, UniProt Q06418); experiment: Inhibition of TYRO3; in short: as §1
T2 sequence (Q06418 whole entry): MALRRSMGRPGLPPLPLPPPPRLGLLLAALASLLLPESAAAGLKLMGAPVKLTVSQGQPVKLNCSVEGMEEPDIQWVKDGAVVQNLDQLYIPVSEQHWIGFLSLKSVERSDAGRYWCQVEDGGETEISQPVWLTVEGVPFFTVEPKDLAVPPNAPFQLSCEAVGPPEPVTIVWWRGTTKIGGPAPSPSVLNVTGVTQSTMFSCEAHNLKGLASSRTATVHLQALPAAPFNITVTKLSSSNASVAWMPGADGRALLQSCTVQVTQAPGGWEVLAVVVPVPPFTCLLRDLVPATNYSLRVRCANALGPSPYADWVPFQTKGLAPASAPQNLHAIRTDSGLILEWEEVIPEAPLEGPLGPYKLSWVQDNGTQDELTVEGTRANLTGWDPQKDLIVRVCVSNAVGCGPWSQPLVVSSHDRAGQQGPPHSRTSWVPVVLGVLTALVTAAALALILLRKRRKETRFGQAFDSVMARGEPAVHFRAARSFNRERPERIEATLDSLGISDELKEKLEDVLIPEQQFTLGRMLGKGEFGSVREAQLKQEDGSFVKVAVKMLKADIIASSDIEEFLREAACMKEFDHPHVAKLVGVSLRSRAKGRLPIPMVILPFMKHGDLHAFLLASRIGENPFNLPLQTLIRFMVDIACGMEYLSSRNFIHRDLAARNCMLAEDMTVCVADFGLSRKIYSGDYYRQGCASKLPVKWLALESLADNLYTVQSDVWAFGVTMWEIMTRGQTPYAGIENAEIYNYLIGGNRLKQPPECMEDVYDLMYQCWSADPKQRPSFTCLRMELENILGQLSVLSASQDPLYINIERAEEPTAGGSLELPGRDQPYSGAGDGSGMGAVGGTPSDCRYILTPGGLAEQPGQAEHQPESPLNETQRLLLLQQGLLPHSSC

[11] = target: Vascular endothelial growth factor receptor 1 (Homo sapiens, UniProt P17948); experiment: Inhibition of FLT1; in short: as §1
[12] = target: Epidermal growth factor receptor (Homo sapiens, UniProt P00533); experiment: Inhibition of EGFR; in short: as §1
[13] = target: T3, Tyrosine-protein kinase receptor UFO (Homo sapiens, UniProt P30530); experiment: Inhibition of Axl; in short: as §1
T3 sequence (P30530 whole entry): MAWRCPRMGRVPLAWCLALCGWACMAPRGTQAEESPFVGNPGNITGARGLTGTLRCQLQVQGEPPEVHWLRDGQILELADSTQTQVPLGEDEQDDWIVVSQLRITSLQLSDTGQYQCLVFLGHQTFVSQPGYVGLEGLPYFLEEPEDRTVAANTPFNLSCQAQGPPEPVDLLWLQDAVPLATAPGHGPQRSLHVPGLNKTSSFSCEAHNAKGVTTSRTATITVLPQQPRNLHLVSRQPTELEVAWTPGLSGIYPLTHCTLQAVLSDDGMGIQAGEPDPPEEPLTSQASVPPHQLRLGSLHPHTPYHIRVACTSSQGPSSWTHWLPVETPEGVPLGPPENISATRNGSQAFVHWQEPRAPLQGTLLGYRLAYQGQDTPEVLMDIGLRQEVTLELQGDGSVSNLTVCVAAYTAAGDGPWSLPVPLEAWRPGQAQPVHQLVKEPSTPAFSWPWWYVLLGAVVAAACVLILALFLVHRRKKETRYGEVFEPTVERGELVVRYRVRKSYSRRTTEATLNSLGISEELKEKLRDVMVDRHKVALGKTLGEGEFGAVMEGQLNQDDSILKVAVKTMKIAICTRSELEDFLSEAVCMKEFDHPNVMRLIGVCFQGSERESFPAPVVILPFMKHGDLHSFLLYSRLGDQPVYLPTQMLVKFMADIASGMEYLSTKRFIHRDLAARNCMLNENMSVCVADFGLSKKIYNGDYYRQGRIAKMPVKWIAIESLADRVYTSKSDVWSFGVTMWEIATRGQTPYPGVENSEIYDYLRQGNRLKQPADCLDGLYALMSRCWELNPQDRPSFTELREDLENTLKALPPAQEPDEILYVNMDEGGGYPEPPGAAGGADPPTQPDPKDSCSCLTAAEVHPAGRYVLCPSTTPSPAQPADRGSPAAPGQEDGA

[14] = target: Vascular endothelial growth factor receptor 2 (Homo sapiens, UniProt P35968); experiment: Inhibition of KDR; in short: as §1
[15] = target: T4, Tyrosine-protein kinase Mer (Homo sapiens, UniProt Q12866); experiment: Inhibition of Mer; in short: as §1
T4 sequence (Q12866 whole entry): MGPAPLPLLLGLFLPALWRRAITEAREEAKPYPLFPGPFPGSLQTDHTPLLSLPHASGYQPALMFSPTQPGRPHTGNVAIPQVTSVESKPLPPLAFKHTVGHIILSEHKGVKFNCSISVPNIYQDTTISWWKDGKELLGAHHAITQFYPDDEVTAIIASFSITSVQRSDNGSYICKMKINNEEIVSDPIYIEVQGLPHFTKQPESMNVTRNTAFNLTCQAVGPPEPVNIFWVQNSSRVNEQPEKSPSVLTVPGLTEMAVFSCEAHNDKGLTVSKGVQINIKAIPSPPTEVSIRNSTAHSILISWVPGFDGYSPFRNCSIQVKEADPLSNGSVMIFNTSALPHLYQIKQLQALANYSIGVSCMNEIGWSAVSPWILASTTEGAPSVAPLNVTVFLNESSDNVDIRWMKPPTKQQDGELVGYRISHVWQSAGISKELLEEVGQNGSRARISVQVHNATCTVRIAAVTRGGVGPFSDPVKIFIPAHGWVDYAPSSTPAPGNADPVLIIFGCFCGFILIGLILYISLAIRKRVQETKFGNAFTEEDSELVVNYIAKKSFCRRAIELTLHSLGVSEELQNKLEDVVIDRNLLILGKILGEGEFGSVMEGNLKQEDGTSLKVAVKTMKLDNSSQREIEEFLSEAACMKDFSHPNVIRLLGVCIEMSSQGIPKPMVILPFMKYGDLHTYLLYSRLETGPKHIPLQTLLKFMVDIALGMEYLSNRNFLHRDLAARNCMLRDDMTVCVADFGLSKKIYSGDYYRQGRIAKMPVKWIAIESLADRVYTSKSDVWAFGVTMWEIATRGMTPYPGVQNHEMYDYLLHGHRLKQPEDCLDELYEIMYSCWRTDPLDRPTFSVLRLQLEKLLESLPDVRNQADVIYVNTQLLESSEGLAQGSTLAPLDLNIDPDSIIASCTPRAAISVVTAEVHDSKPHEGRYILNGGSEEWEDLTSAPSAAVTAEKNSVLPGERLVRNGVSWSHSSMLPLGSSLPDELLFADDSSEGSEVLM

[16] = target: Receptor tyrosine-protein kinase erbB-4 (Homo sapiens, UniProt Q15303); experiment: Inhibition of ERBB4; in short: as §1
[17] = target: Fibroblast growth factor receptor 1 (Homo sapiens, UniProt P11362); experiment: Inhibition of FGFR1; in short: as §1
[18] = target: Platelet-derived growth factor receptor (Homo sapiens, UniProt P09619+P16234); experiment: Inhibition of PDGFR; type: protein-complex assay; in short: as §1
[19] = target: Tyrosine-protein kinase ABL1 (Homo sapiens, UniProt P00519); experiment: Inhibition of ABL; in short: as §1
[20] = target: T1, Hepatocyte growth factor receptor; experiment: Inhibition of c-Met phosphorylation in human EBC1 cells incubated for 4 hrs by Western blot; type: cell-based; in short: as §2

T1 sequence (P08581 whole entry): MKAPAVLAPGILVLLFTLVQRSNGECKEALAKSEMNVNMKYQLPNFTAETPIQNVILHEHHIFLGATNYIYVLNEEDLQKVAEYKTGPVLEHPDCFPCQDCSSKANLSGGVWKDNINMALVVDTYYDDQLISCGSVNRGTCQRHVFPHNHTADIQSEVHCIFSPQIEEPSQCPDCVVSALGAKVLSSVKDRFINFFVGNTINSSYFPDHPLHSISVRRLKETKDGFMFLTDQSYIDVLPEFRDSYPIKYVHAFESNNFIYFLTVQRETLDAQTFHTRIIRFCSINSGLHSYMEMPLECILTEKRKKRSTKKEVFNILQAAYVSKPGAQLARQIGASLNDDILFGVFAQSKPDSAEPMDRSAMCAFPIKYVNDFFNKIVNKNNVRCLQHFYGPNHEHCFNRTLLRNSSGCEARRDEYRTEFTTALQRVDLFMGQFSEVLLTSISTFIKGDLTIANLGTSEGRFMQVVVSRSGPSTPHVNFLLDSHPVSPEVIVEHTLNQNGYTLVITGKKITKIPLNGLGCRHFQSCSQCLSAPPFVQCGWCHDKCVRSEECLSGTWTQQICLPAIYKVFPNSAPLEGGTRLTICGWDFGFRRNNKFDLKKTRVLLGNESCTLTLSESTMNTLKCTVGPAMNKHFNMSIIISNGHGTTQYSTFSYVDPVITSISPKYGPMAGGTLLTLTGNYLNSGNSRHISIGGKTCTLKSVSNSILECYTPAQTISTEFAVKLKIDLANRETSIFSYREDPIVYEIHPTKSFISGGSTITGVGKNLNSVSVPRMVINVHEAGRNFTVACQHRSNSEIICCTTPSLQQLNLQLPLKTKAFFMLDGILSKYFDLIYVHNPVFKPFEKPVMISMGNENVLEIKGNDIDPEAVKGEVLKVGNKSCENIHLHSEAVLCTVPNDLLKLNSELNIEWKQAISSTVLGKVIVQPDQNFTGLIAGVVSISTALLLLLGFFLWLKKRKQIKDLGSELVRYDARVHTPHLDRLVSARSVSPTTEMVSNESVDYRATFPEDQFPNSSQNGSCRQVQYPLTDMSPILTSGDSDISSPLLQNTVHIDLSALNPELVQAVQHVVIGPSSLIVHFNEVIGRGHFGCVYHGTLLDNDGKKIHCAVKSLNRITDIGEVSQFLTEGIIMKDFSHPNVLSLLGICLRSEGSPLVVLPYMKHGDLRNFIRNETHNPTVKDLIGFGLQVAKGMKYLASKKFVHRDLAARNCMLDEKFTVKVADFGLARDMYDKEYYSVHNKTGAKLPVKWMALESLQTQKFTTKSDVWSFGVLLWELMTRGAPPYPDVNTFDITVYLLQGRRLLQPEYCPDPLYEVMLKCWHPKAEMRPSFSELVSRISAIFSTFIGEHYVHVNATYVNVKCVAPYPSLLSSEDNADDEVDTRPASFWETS
Chain of Fibroblast growth factor receptor 1 (P11362 whole entry): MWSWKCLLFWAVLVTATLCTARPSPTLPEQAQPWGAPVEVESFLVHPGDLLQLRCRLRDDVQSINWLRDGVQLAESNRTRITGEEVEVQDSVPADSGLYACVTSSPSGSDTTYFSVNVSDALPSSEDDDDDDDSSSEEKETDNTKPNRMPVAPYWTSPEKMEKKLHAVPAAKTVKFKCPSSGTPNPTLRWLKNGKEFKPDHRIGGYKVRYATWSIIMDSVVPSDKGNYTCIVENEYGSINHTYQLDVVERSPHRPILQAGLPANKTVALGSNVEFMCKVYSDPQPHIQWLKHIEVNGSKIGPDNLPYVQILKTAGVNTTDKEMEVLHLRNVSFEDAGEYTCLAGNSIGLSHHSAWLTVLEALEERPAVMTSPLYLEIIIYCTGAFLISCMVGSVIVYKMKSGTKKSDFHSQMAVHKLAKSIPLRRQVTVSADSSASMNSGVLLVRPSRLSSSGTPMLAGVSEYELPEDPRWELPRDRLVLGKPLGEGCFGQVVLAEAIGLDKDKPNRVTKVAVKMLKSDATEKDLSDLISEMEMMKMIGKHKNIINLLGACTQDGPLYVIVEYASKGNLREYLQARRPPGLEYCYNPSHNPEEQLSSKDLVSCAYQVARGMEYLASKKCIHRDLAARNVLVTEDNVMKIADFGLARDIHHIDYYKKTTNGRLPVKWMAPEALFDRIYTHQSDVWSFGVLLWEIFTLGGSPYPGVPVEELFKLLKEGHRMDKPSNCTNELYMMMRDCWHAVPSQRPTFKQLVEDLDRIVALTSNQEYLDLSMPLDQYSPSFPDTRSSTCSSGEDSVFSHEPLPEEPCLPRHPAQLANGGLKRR
Chain of Receptor tyrosine-protein kinase erbB-4 (Q15303 whole entry): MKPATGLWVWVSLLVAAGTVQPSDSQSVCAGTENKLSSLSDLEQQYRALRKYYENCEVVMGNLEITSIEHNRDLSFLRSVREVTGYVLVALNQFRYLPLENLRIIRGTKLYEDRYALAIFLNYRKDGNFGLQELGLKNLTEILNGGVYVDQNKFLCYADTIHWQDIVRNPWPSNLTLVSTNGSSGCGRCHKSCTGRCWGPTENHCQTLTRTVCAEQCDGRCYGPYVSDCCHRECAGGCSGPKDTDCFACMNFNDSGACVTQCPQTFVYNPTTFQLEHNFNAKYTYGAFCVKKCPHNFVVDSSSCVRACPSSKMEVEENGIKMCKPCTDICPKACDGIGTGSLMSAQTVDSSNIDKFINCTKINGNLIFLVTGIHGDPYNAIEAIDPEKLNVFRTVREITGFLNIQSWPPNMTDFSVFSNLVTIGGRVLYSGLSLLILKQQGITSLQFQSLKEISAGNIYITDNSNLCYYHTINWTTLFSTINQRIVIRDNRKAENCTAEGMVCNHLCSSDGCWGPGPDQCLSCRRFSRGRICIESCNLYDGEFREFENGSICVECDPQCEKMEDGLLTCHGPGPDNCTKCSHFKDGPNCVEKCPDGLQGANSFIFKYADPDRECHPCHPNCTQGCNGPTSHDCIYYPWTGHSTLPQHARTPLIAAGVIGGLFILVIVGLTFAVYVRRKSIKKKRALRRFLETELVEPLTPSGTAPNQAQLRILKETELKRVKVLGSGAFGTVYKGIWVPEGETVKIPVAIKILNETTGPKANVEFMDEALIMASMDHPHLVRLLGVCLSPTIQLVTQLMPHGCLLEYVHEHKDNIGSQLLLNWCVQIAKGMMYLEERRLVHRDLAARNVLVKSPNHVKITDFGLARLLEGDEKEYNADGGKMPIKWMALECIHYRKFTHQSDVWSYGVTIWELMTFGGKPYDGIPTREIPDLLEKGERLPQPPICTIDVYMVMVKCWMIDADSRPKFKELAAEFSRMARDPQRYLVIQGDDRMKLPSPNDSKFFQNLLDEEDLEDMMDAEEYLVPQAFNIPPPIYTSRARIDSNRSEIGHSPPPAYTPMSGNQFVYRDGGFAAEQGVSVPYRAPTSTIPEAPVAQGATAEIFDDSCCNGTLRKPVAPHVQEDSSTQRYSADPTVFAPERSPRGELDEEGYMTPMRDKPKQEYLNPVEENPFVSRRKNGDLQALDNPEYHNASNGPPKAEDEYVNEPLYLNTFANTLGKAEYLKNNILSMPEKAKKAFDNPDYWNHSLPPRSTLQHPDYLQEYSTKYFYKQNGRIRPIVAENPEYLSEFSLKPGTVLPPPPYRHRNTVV
Chain of Tyrosine-protein kinase ABL1 (P00519 whole entry): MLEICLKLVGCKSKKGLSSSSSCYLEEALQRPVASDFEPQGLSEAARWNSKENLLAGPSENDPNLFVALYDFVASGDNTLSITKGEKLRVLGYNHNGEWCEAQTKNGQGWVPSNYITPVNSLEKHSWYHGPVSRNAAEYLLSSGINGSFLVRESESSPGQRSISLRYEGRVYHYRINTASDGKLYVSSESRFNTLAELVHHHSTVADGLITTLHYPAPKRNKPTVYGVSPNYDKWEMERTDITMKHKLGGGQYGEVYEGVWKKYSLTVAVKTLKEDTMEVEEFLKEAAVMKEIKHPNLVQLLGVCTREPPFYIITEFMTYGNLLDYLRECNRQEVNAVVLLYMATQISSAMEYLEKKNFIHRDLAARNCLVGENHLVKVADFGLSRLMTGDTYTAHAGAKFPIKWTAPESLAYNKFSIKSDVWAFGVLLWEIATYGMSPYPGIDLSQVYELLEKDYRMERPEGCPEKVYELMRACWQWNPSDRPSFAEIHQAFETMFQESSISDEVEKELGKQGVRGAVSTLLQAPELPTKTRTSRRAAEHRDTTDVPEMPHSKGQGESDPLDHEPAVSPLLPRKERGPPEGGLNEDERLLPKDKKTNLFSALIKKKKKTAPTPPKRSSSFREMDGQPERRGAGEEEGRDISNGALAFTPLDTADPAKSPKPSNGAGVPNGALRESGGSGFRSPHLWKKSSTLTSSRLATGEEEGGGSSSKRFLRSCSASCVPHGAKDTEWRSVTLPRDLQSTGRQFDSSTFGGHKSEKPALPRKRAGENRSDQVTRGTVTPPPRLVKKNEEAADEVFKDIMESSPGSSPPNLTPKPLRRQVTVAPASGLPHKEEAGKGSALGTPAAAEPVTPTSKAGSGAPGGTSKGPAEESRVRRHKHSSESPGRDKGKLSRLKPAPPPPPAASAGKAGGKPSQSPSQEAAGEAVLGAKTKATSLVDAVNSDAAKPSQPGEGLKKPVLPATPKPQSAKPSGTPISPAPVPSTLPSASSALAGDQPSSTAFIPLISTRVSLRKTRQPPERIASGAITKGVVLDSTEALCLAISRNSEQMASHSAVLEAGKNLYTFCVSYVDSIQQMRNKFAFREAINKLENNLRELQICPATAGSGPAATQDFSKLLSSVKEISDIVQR

C[C@@H](NC(=O)c1cc(-c2cnn(C3CCOCC3)c2)cnc1N)c1c(Cl)ccc(F)c1Cl gave an inhibition [1] of 27.6%.
With Cn1cc(-c2cnc(N)c(C(=O)NCc3cc(F)ccc3F)c2)cn1 the IC50 [2] was 15 µM.
Compound CC(c1c(Cl)ccc(F)c1Cl)n1cnc2ncc(-c3cnn(C4CCN(C(=O)OC(C)(C)C)CC4)c3)cc2c1=O (stereo not given) has an inhibition [3] of 28.9%.
With Cn1cc(-c2cnc(N)c(C(=O)NCc3c(F)ccc(Cl)c3Cl)c2)cn1 the IC50 [2] was 12.7 µM.
With CC(NC(=O)c1cc(-c2cnn(C3CCNCC3)c2)cnc1N)c1c(Cl)ccc(F)c1Cl (stereo not given) the IC50 [2] was 1.46 µM.
CN(Cc1c(F)ccc(Cl)c1Cl)C(=O)c1cc(-c2cnn(C)c2)cnc1N showed an inhibition [1] of 13.1%.
For CN(Cc1c(F)ccc(F)c1Cl)C(=O)c1cc(-c2cnn(C)c2)cnc1N, the inhibition [1] was 18.1%.
With CC(c1c(Cl)ccc(F)c1Cl)n1cnc2ncc(-c3cnn(C4CCNCC4)c3)cc2c1=O (stereo not given) the inhibition [3] was 34.1%.
CC(NC(=O)c1cc(-c2cnn(C)c2)cnc1N)c1c(Cl)ccc(F)c1Cl (stereo not given) gave an IC50 [2] of over 50 µM.
With C[C@H](NC(=O)c1cc(-c2cnn(C3CCOCC3)c2)cnc1N)c1c(Cl)ccc(F)c1Cl the IC50 [4] was 6.18 µM, the IC50 [5] was 22 nM and the inhibition [6] was “Active”. For the same compound, the IC50 [7] was over 10 µM, the IC50 [8] was 8.26 µM and the inhibition [9] was “Active”. The IC50 [10] was over 10 µM, the IC50 [11] was 8.16 µM and the IC50 [12] was over 10 µM. The IC50 [2] was 1.22 µM, the IC50 [13] was over 10 µM and the IC50 [14] was over 10 µM. The IC50 [15] was over 10 µM, the IC50 [16] was over 10 µM and the IC50 [17] was 3.48 µM. The IC50 [18] was over 10 µM, the IC50 [19] was 4.99 µM and the inhibition [20] was “Dose-dependent effect”.
In the case of CC(NC(=O)c1cc(-c2ccc(OCC(=O)N3CCOCC3)cc2)cnc1N)c1c(Cl)ccc(F)c1Cl (stereo not given), the IC50 [2] is reported as 6.05 µM.
Work on CN(Cc1c(F)ccc(Cl)c1F)C(=O)c1cc(-c2cnn(C)c2)cnc1N yielded an inhibition [1] of 10.9%.
In the case of CC(NC(=O)c1cc(-c2cnn(C3CCOCC3)c2)cnc1N)c1c(Cl)ccc(F)c1Cl (racemic), the IC50 [5] is reported as 99 nM and the IC50 [2] is reported as 3.49 µM.
In the case of Cn1cc(-c2cnc(N)c(C(=O)NCc3ccc(F)c(F)c3)c2)cn1, the IC50 [2] is reported as 14.6 µM.
For CC(NC(=O)c1cc(-c2ccc3c(c2)CC(=O)N3)cnc1N)c1c(Cl)ccc(F)c1Cl (stereo not given), the IC50 [2] was 17.8 µM.
Work on C[C@@H](Oc1cc(-c2cnn(C3CCNCC3)c2)cnc1N)c1c(Cl)ccc(F)c1Cl [CRIZOTINIB] yielded an IC50 [2] of 0.053 µM.
Work on Cn1cc(-c2cnc(N)c(C(=O)NCc3c(F)ccc(F)c3Cl)c2)cn1 yielded an IC50 [2] of 6.9 µM.

Source: ChEMBL document CHEMBL2069216, “Discovery of novel 2-aminopyridine-3-carboxamides as c-Met kinase inhibitors” (Bioorg Med Chem, 2012)
